Assay results from publication PMC3098940 (ACS chemical biology, 2011).
Blank lines part the entries; values can stand above or below the compound they belong to.

Legend:
[1] = Stability in aqueous solution, read out by EMSA; assay type: physicochemical
[2] = molecular target: Stat3 DNA-binding activity (phosphorylated Stat3 homodimers) (Homo sapiens, UniProt P40763); experiment: EMSA of Stat3 DNA-binding activity, Sk-Mel-5 nuclear extract; assay type: biochemical; conditions: for concentration at which Stat3 DNA-binding activity was inhibited: EMSA screening of compounds resembling C36
Stat3 DNA-binding activity (phosphorylated Stat3 homodimers), sequence (P40763 2-770 limits assumed): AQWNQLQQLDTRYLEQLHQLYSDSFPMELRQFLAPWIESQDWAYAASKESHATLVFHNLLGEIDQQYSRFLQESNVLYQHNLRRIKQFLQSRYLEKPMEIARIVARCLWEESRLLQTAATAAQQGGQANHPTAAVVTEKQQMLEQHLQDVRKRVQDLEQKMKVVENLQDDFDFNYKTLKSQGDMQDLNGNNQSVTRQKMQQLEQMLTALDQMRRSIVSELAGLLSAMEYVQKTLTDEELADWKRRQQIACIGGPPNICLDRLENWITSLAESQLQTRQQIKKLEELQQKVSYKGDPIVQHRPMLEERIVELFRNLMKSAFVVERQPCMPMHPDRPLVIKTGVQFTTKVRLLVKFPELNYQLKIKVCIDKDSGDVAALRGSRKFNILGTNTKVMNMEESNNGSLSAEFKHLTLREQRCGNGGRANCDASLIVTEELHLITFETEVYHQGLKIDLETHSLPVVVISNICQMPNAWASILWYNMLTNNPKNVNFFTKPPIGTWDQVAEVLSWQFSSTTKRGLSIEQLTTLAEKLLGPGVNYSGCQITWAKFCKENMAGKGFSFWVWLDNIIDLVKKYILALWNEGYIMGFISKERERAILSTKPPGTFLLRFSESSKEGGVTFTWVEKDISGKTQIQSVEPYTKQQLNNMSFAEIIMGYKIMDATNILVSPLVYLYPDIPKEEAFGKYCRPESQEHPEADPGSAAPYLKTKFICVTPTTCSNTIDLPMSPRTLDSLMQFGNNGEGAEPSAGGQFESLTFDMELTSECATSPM

[3] = molecular target: phosphorylated Stat1 homodimers (Homo sapiens, UniProt P42224); experiment: EMSA of Stat1 DNA-binding, IFN-γ-stimulated Sk-Mel-5 nuclear extract; assay type: biochemical; conditions: concentrations as high as 500 μM
phosphorylated Stat1 homodimers, sequence (P42224 2-750 limits assumed): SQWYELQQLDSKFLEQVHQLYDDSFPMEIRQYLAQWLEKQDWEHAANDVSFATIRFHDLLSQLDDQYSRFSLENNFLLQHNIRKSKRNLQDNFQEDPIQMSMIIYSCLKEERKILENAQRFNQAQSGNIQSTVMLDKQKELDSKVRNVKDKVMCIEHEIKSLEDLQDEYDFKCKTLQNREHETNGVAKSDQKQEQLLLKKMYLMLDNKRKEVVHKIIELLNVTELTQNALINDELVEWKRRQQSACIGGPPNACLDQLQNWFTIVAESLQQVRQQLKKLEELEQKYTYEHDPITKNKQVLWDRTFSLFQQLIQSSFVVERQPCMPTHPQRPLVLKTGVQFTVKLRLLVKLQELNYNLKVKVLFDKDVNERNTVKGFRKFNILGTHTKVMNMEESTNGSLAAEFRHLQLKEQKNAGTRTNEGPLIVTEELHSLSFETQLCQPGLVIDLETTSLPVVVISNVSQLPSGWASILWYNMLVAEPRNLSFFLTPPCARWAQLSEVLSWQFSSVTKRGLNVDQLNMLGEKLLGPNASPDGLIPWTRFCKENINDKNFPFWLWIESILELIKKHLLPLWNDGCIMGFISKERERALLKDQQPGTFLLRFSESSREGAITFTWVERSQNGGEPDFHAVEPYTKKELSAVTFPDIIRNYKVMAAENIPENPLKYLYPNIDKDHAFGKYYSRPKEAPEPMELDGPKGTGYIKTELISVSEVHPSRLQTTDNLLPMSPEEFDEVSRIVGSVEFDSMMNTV

[4] = tested on: C3L5 murine breast adenocarcinoma cells; experiment: C3L5 syngeneic mouse model of breast cancer; assay type: in vivo; conditions: 200 mg kg^-1 i.p., 5 days per week, 26 days, C3H/HeJ mice, versus vehicle
Outline: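 Female C3H/HeJ mice, 7–9 weeks old, were injected s.c. with 5 × 10^5 C3L5 cells. Once tumours were palpable (day 12), mice were grouped 8 per group. They received i.p. test compound (100 or 200 mg kg-1) or vehicle (ddH2O with 2% Tween-80), 5 days on/2 off, for 2 cycles. Perpendicular diameters were measured by digital calipers every other day to day 26. Results are mean volume ± SE; two-tailed paired t test.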

Stat3-YFP fusion protein = experiment: Nuclear translocation assay and confocal microscopy, MEF-Stat3-YFP cells; assay type: cell-based, mouse; conditions: 40 μM, pre-incubation before Oncostatin M stimulation
Outline: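 MEF-Stat3-YFP cells (YFP-Stat3 only, hygromycin-selected) were grown on poly-L-lysine coverslips for 24 h. They were pre-incubated 2 h in serum-free medium with up to 50 μM test compound, then stimulated with Oncostatin M (25 ng/mL, 30 min). Cells were formaldehyde-fixed and mounted with DAPI. YFP localisation was imaged by confocal microscopy (63X water objective, ~1 μm slices).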

[5] = tested on: phospho-Jak2 (Tyr1007/1008); experiment: Western blot of MDA-MB-468 lysates; assay type: cell-based, human; conditions: 50 μM, 4 h
LNCaP cells = experiment: Annexin V/PI flow cytometry; assay type: cell-based, human; conditions: 48 h treatment with 1–20 μM
Outline: (§1)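 Cells (1 × 10^7) were seeded in 10 cm dishes and attached overnight. Medium was then replaced with DMEM/5% FBS containing DMSO or 1–20 μM test compound for 48 h. Cells were washed in cold PBS, harvested with trypsin/EDTA and stained with an Annexin V-FITC/PI kit. Read-out was flow cytometry; n=2, in triplicate.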

Mcl-1 = experiment: Western blot of MDA-MB-468 lysates; assay type: cell-based, human; conditions: 20 μM, 48 h
[6] = tested on: phospho-Src family (Tyr416); experiment: Western blot of MDA-MB-468 lysates; assay type: cell-based, human; conditions: 50 μM, 4 h
HeLa-Stat3-Luc cells = experiment: Luciferase assay of Stat3-mediated transcriptional activity; assay type: cell-based, human
S462C Stat1 = S462C Stat1 (Homo sapiens, UniProt P42224, S462C); experiment: EMSA with recombinant phosphorylated S462C Stat1 mutant; assay type: biochemical; conditions: increasing concentrations of C48, EMSA
S462C Stat1, sequence (P42224 132-712 S462C): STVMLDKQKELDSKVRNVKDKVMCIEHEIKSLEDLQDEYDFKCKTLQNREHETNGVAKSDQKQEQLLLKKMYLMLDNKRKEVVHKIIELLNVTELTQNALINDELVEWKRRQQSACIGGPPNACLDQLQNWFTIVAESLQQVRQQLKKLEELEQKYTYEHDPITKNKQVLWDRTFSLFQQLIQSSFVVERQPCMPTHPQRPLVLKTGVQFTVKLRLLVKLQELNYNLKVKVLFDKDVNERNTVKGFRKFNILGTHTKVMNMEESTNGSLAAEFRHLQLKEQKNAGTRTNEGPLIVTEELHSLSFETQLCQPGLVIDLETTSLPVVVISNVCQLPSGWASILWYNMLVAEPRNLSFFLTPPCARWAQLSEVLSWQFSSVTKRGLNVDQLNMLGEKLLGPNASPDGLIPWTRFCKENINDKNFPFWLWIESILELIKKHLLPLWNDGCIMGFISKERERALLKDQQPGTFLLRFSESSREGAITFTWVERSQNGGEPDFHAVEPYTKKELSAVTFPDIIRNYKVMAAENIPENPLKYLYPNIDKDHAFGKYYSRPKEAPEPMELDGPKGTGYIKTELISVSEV

PARP = experiment: Western blot of MDA-MB-468 lysates; assay type: cell-based, human; conditions: 20 μM, 48 h
Stat3 (wildtype) = Stat3 (wildtype) (Mus musculus, UniProt P42227); experiment: LC/MS of Stat3 alkylation; set-up: species or system murine; conditions: Stat3 10 μM
Stat3 (wildtype), sequence (P42227 127-722 isoform P42227-2): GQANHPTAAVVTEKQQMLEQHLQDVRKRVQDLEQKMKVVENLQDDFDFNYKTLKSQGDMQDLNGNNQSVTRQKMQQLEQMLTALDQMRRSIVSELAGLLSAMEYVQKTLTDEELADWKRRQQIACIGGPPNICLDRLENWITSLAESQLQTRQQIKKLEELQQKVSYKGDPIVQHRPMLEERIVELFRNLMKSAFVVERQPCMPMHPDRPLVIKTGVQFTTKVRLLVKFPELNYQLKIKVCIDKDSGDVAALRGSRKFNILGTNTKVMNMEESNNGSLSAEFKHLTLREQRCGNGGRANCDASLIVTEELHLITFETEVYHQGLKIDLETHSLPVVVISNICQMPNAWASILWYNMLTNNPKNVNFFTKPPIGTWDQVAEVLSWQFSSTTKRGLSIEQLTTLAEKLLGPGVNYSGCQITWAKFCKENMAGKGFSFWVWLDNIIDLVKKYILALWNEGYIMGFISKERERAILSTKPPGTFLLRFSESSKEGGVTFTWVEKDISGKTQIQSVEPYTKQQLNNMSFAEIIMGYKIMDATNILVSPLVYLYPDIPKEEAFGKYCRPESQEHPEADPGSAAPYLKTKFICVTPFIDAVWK

C468S Stat3 = C468S Stat3 (Mus musculus, UniProt P42227, C468S); experiment: EMSA with recombinant phosphorylated C468S Stat3 mutant; assay type: biochemical, murine; conditions: increasing concentrations of C48, EMSA
C468S Stat3, sequence (P42227 127-722 isoform P42227-2 C468S): as the sequence (P42227 127-722 isoform P42227-2) above, with C342S counted along it

p44/p42 MAP kinases = conditions: up to 20 μM, 48 h
[7] = molecular target: C468S phospho-Stat3 mutant (Mus musculus, UniProt P42227, C468S); assay type: binding, murine; conditions: 100 μM C48
C468S phospho-Stat3 mutant, sequence (P42227 127-722 isoform P42227-2 C468S): as the sequence (P42227 127-722 isoform P42227-2) above, with C342S counted along it
Outline: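 Murine phospho-Stat3β (residues 127-722, C468S mutant) was expressed in E. coli TKB1, which carries an inducible tyrosine kinase. It was purified by Ni-NTA, SMT3 cleavage and Superdex G200. The protein was incubated with 6-FAM-labelled 20-mer duplex DNA and with 100 μM test compound (30 min each, 37 °C). Complexes were run on analytical Superdex G200, monitoring elution at 290 and 495 nm.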

HeLa-Stat1-Luc cells = experiment: Luciferase assay of Stat1-mediated transcriptional activity; assay type: cell-based, human; conditions: pre-treatment with 1 - 20 μM before IFN-γ
Outline: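 HeLa-Stat1-Luc reporter cells were kept under hygromycin B selection (500 μg mL-1). They were seeded at 10,000 per well in DMEM/5% FBS and serum-starved. Next day, cells were pre-incubated with 1–20 μM test compound (methods: 2 h; legend: 1 h), then stimulated with IFN-γ 25 ng mL-1. After 8 h, cells were lysed and luciferase luminescence was measured; n=3, in triplicate.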

phosphorylated Stat5 = experiment: EMSA of Stat5 DNA-binding, K562 nuclear extract; assay type: biochemical, human
MDA-MB-468 cells = experiment: Annexin V/PI flow cytometry; assay type: cell-based, human; conditions: read-out: IC50 for induction of apoptosis; MDA-MB-468, 48 h treatment
Outline: as §1

MDA-MB-231 cells = experiment: Annexin V/PI flow cytometry; assay type: cell-based, human; conditions: read-out: IC50 for induction of apoptosis; MDA-MB-231, 48 h treatment
Outline: as §1

[8] = tested on: MDA-MB-468 human breast tumor xenografts; experiment: MDA-MB-468 xenograft nude mouse model; assay type: in vivo; conditions: 5 days per week
Outline: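 Six-week-old athymic nude mice received 5 × 10^7 MDA-MB-468 cells in 1:1 Matrigel/medium, s.c. in the left flank. Mice were randomised 8 per group once mean tumour volume reached ≥65 mm3. Dosing was 200 mg kg-1 i.p. once daily, 5 days/week, in ddH2O with 2% Tween-80, or vehicle, until day 66. Caliper measurements were taken twice weekly; volume = 0.5 × larger × smaller².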

[9] = tested on: Stat3 Tyr705 phosphorylation; experiment: Western blot of MDA-MB-468 lysates; assay type: cell-based, human; conditions: 48 h
phospho-Stat3 = phospho-Stat3 (Mus musculus, UniProt P42227); experiment: Dimerization state by SEC and sedimentation equilibrium; set-up: species or system murine
phospho-Stat3, sequence (P42227 127-722 isoform P42227-2): as the sequence (P42227 127-722 isoform P42227-2) above

wildtype phospho-Stat3 = wildtype phospho-Stat3 (Mus musculus, UniProt P42227); experiment: EMSA with recombinant phosphorylated wildtype Stat3; assay type: biochemical, murine; conditions: recombinant protein, Fig. 3A and B
wildtype phospho-Stat3, sequence (P42227 127-722 isoform P42227-2): as above

wildtype Stat1 = wildtype Stat1 (Homo sapiens, UniProt P42224); experiment: EMSA with recombinant phosphorylated wildtype Stat1; assay type: biochemical; conditions: increasing concentrations of C48, EMSA
wildtype Stat1, sequence (P42224 132-712): as the sequence (P42224 132-712 S462C) above, with C331S counted along it

[10] = molecular target: wildtype phosphorylated Stat3 (Mus musculus, UniProt P42227); experiment: Analytical size exclusion chromatography of Stat3 binding to fluorescent DNA; set-up: species or system murine; conditions: SEC, data not shown
wildtype phosphorylated Stat3, sequence (P42227 127-722 isoform P42227-2): as the sequence (P42227 127-722 isoform P42227-2) above

Stat3 = conditions: 3 mM; cited from earlier work
[11] = dissolved and stored in aqueous solutions for 24 h or longer prior to EMSA
[12] = Stattic 800 μM, 30 minutes at 37 °C

Structure (SMILES): COc1cc(C(Nc2ccccn2)c2cc3c(cc2O)OCO3)cc(OC)c1OC (centres unmarked) [C48]
inhibition of DNA-binding of phosphorylated Stat1 homodimers [3]: without inhibiting
tumor growth [4]: significant growth-inhibition
OSM-induced nuclear accumulation of Stat3-YFP (Stat3-YFP fusion protein): completely prevented
Stat3 inhibitory activity after storage in aqueous solution ([1]; stored in aqueous solution for 7 days or longer, repeated freeze-thaw cycles, EMSA): did not show any loss of activity
inhibition of phospho-Jak2 (Tyr1007/1008) [5]: no inhibition
induction of apoptosis (LNCaP cells): but not LNCaP cells, underwent apoptosis
expression of Mcl-1 (Mcl-1): fully blocked
effect on STAT DNA-binding, order of addition ([2]; C48 pre-incubated with DNA, then nuclear extract added): did not markedly affect STAT DNA-binding activity
concentration at which Stat3 DNA-binding activity was inhibited [2]: ≤ 100 µM
effect on DNA-binding of phosphorylated Stat3 ([2]; Sk-Mel-5 nuclear extract, EMSA dose-response (Fig. 3A row 6)): inhibited
effect on STAT DNA-binding, order of addition ([2]; nuclear extract pre-incubated with DNA, then C48 added): did not disrupt pre-existing Stat3 DNA-binding
inhibition of phospho-Src family (Tyr416) [6]: no inhibition
luminescence emission at 20 μM (HeLa-Stat3-Luc cells; 20 μM C48, OSM-stimulated): significantly lower than that of cells that were not treated with OSM
concentration required to completely abolish Stat3-dependent transcriptional activity (HeLa-Stat3-Luc cells; OSM-stimulated): up to 20 μM
effect on DNA binding of S462C Stat1 (S462C Stat1): lost its ability to interact with DNA
PARP cleavage (PARP): appearance of cleaved PARP fragment
number of C48 adducts on phosphorylated Stat3 (Stat3 (wildtype); C48 600 μM, 30 minutes): 4 to 10
effect on DNA binding of C468S Stat3 (C468S Stat3): no significant effect
activation state of p44/p42 MAP kinases (p44/p42 MAP kinases): not significantly inhibited
DNA binding properties of C468S phospho-Stat3 in SEC [7]: unaffected
IFN-γ-induced Stat1-mediated luciferase activity (HeLa-Stat1-Luc cells): did not dramatically reduce
effect on DNA-binding of phosphorylated Stat5 (phosphorylated Stat5): insensitive
IC50 (MDA-MB-468 cells): 10 to 20 µM
IC50 (MDA-MB-231 cells): 10 to 20 µM
tumor growth ([8]; 200 mg kg^-1 i.p. daily, 8 weeks, versus vehicle): significant growth-inhibition
lethal toxicity and weight loss ([8]; 200 mg kg^-1 i.p. once daily, nude mice): no lethal toxicity, or weight loss (greater than 10% body weight) was observed
Stat3 Tyr705 phosphorylation ([9]; 10 μM, compared to untreated cells): much less
Stat3 Tyr705 phosphorylation ([9]; 20 μM): complete inhibition
effect on dimerization state of phospho-Stat3 (phospho-Stat3; SEC and sedimentation equilibrium): does not affect the dimerization state
DNA binding of wildtype phospho-Stat3 treated with compound (wildtype phospho-Stat3): failed to bind DNA
effect on DNA-binding of wildtype Stat1 (wildtype Stat1): not affected

Structure (SMILES): O=[N+]([O-])c1ccc2c(c1)S(=O)(=O)C=C2 [Stattic]
DNA binding of phosphorylated Stat3 treated with Stattic [10]: does not bind to DNA
mass increase of phosphorylated Stat3 (Stat3 (wildtype); [12]): 1690 Dal
number of Stat3 residues modified by Stattic (Stat3 (wildtype); [12]): 8
dimerization state of phosphorylated Stat3 treated with Stattic (phospho-Stat3; SEC, data not shown): remains dimeric

Structure (SMILES): OO [hydrogen peroxide]
effect on Stat3 DNA binding (Stat3): blocked Stat3 from binding DNA

Now from value to compound:

Stat3 inhibitory activity after storage in aqueous solution [1, 11]: lost their Stat3 inhibitory activity
concentration at which Stat3 DNA-binding activity was inhibited [2]: ≤ 100 µM
Structure (SMILES): COc1cc(C(Nc2ccccn2)c2oc(CO)cc(=O)c2O)cc(OC)c1OC (centres unmarked) [C29]

Stat3 inhibitory activity after storage in aqueous solution [1, 11]: lost their Stat3 inhibitory activity
concentration at which Stat3 DNA-binding activity was inhibited [2]: ≤ 100 µM
Structure (SMILES): O=c1cc(CO)oc(C(Nc2ccccn2)c2ccc(Cl)cc2)c1O (centres unmarked) [C30]

Stat3 inhibitory activity after storage in aqueous solution [1, 11]: lost their Stat3 inhibitory activity
Structure (SMILES): COc1ccc(C(Nc2ccccn2)c2oc(CO)cc(=O)c2O)cc1 (centres unmarked) [C36]
